RAD52 inh: inhibitors of human RAD52 DNA annealing | P43351 | recombinant RAD52 DNA annealing, FRET fluorescence | inhibition, % at 18.7 µM | 360,000 tested, 0.46% active;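 active = every replicate showing at least 50% inhibition; inconclusive = mean inhibition at least 50% but not in every replicate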
Target sequence (P43351 whole entry, looked up): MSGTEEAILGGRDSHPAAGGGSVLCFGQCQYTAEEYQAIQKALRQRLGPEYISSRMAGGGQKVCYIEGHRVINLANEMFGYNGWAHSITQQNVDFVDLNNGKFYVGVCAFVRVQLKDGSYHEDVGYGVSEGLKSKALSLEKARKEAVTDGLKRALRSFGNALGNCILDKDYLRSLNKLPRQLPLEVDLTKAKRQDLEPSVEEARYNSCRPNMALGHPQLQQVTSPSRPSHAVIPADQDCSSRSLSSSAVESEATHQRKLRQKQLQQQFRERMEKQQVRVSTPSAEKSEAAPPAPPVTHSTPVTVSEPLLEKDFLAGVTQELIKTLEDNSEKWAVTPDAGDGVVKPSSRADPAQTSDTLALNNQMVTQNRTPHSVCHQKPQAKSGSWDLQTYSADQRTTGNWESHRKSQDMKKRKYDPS
Cneo AK release: causes C. neoformans cell lysis. adenylate kinase release luminescence, 4 h; normalised: neutral wells 0, clomiphene wells 100. lysis activity, % at 15 µM. 360,000 tested, 0.2% active. AID 651654;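 active = mean lysis activity across replicates of at least 80%, whatever share of replicates individually reach that level; inactive = mean lysis activity below 80%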
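Assay system: C. neoformans cells. Amount: yeast cell density of 5 × 10^6 cells/mL. Technique: AK luminescence. Buffer or medium: YPD. Times: static 4 h at 37 °C with compound, 1 h detection. Dosing: single-point compound dose. Read-out: lysis from increased AK signal.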
PglD DTNB: inhibitors of Campylobacter jejuni PglD acetyltransferase; purified PglD enzyme, DTNB colorimetric CoA detection; inhibition, % at 12.5 µM; 360,000 tested, 0.098% active; in the data active = inhibition above about 16%, passing the limit was not always enough; inconclusive = no clear call, values can overlap the other calls
RAD54 inh: inhibitors of human RAD54 branch migration | Q92698 | RAD54 Holliday junction branch migration, FAM/BHQ fluorescence | inhibition, % at 10.4 µM | 360,000 tested, 0.14% active;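 active = mean normalized replicate activity at least 40 and at least half of replicates scoring 40 or more; inconclusive = only one of the two criteria met; inactive = mean below 40 and under half of replicates reaching 40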;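 note: inhibitors cause a drop in the FAM fluorescence signal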
rRNA inh HTS: selective bacterial rRNA inhibition in E. coli; E. coli WT GFP vs humanized-ribosome RFP mutants, fluorescence, 24 h; active compounds read low; DMSO median 0, no signal -100; GFP signal change (wild-type ribosome), % (test concentration not listed); 350,000 tested, 1.6% active;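 active = significant combined selectivity score with lowered wild-type GFP, culture density cut under 30%, mutant RFP and density less affected; inactive = any of these conditions unmet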
DNA binder FP: DNA binding artifact in RAD52 counter-screen. shares compounds with RAD52 inh. Salmon sperm DNA/acridine orange FP displacement. AC50, µM. 1,000 tested, 8% active. AID 652128;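 active = fitted half-maximal concentration for signal loss at or below twice the highest dose tested, in every separate run, actives reach about 64 µM in these data; inconclusive = runs disagree, or flat partial signal loss, or poor fit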
Each line names hits and unclear results; the compound was inactive in the other large screens (follow-up assays come after a bar, where shown). In the library only some 1.9% were active in any assay of this set; here they are far more common.

Cc1cc(C(C)(C)CC(C)(C)C)ccc1OCCOCC[N+](C)(C)Cc1ccccc1	RAD52 inh 91 (no result: rRNA inh HTS) | DNA binder FP inconclusive
O=C(CN1CCCC(O)C1)N1c2ccccc2Sc2ccc(C(F)(F)F)cc21 (stereo not given)	none (no result: RAD52 inh, rRNA inh HTS)
C[C@@H]1CN([C@H](C)CO)S(=O)(=O)c2ccc(-c3ccc(F)cc3)cc2O[C@@H]1CN(C)CC1CC1	none
C#CCOCCOCCOCCNc1nc(N2CCN(C(=O)[C@H](CCCN=C(N)N)n3cc(C(N)[C@@H](C)CC)nn3)CC2)nc(N2CCN(C(=O)[C@H](CCCCN)n3cc([C@@H](N)CC(N)=O)nn3)CC2)n1 (stereo not given in full)	RAD52 inh 66 | DNA binder FP inactive
CC1(C)CC(NC(=O)c2ccc(Cl)c(S(=O)(=O)N(Cc3ccccc3)c3ccccc3)c2)CC(C)(C)N1	RAD52 inh 51 | DNA binder FP inactive
COc1ccc(Oc2cccc(Cl)c2CNC(=O)CCC(=O)O)cc1	none (no result: Cneo AK release, PglD DTNB, RAD54 inh)
CNC[C@@H]1Oc2ccc(NC(=O)NC(C)C)cc2C(=O)N(C)C[C@@H]1C	none (no result: RAD52 inh, Cneo AK release, PglD DTNB, RAD54 inh)
COc1cccc(C#Cc2ccc([C@@H]3[C@@H](CO)N4C(=O)CN(S(=O)(=O)c5ccccc5C)C[C@@H]34)cc2)c1	none (no result: Cneo AK release, PglD DTNB, RAD54 inh)
COc1ccccc1CN1CC[C@@H]2[C@@H](CO)Nc3ccc(-c4ccc(C(=O)N(C)C)cc4)cc3[C@@H]21	none
CN1CCN(c2ccc(NC(=O)c3ccc(-c4cccc([N+](=O)[O-])c4)o3)cc2)CC1	RAD52 inh 58.1 (no result: Cneo AK release, PglD DTNB, RAD54 inh) | DNA binder FP inactive
CCCCc1oc2ccccc2c1C(=O)c1cc(I)c(OCCN(CC)CC)c(I)c1	RAD52 inh 50.3 (no result: rRNA inh HTS) | DNA binder FP inactive
COc1cc(CNC(C)c2ccccc2)cc(Br)c1OCc1ccc(F)cc1 (stereo not given)	RAD52 inh 53.9 | DNA binder FP inactive
Cc1ccc(S(=O)(=O)N(C)C[C@@H]2Oc3ccc(NS(=O)(=O)c4cccs4)cc3C(=O)N([C@H](C)CO)C[C@@H]2C)cc1	none (no result: RAD52 inh)
C#CCOCCOCCOCCNc1nc(N2CCN(C(=O)Cn3cc(CCCN=C(N)N)nn3)CC2)nc(N2CCN(C(=O)[C@H](CCCCN)n3cc(CCCC)nn3)CC2)n1	RAD52 inh 51 | DNA binder FP inactive
COc1ccc(S(=O)(=O)N(C)C[C@@H]2Oc3ccc(NS(C)(=O)=O)cc3CC(=O)N([C@@H](C)CO)C[C@@H]2C)cc1	none
COc1cc2c3c(cccc3c1)C(=O)N(CCN1CCCC1)C2=O	RAD52 inh 71, RAD54 inh 106 (no result: rRNA inh HTS) | DNA binder FP 31µM
COc1ccc(C)c2sc(N(CCN(C)C)C(=O)c3cccc(N4C(=O)CCC4=O)c3)nc12	RAD52 inh 69.9 (no result: Cneo AK release, PglD DTNB, RAD54 inh) | DNA binder FP inactive
C[C@@H]1CN([C@@H](C)CO)C(=O)Cc2cc(NC(=O)CCCCCC(=O)Nc3ccccc3N)ccc2O[C@@H]1CN(C)Cc1ccccc1	none
C[C@@H]1CN([C@H](C)CO)S(=O)(=O)c2ccc(C#CC3CC3)cc2O[C@@H]1CN(C)CC1CCOCC1	none
O=C(C[C@H]1C[C@H]2c3cc(NC(=O)CC4CC4)ccc3O[C@H]2[C@@H](CO)O1)NCc1cccc(F)c1	none
COc1ccccc1N(Cc1ccccc1)S(=O)(=O)c1cccc(C(=O)NC2CC(C)(C)NC(C)(C)C2)c1	RAD52 inh 57 (no result: Cneo AK release, PglD DTNB, RAD54 inh) | DNA binder FP inactive
Cc1ccc2nc(N(CCCN(C)C)C(=O)c3ccc(S(=O)(=O)N4CCCCCC4)cc3)sc2c1	RAD52 inh 61 | DNA binder FP inactive
CCN1CCN(CCCNC(=O)C2CCN(c3nnc(-n4cccc4)s3)CC2)CC1	none
Cc1ccccc1Cn1c2ccccc2c2cnn(CC(=O)NCCCN3CCN(C)CC3)c(=O)c21	RAD52 inh 71 | DNA binder FP inactive
CN(C)CCNc1oc(-c2ccccc2F)nc1C#N	none
CCC(=O)N1[C@H](CN(C)C(C)=O)[C@H](c2ccc(C3=CCCCC3)cc2)[C@@H]1CO	none (no result: Cneo AK release, PglD DTNB, RAD54 inh)
NCC[C@H](O)C(=O)N[C@@H]1C[C@H](N)[C@@H](O[C@H]2O[C@H](CN)[C@@H](O)[C@H](O)[C@H]2O)[C@H](O)[C@H]1O[C@H]1O[C@H](CO)[C@@H](O)[C@H](N)[C@H]1O	RAD52 inh 57, RAD54 inh 100 (no result: rRNA inh HTS) | DNA binder FP inactive
Cc1ccc(/C=N/NC(=O)c2nnn(-c3nonc3N)c2CSc2ccccc2)cc1	none (no result: Cneo AK release, PglD DTNB, RAD54 inh)
Cc1cc(C)c(CN2CCN(CCCn3cnc(C(=O)Nc4ccc(C)c(C)c4)n3)CC2)c(C)c1	RAD52 inh 55.8 | DNA binder FP inactive
CN1CCN(CCCCOc2ccccc2C=O)CC1	RAD52 inh 87 | DNA binder FP inactive
Cc1cccc(NC(=O)Nc2ccc3c(c2)C(=O)N(C)[C@H]2CC[C@@H](CC(=O)NCc4ccccc4Cl)O[C@H]2CO3)c1	none (no result: RAD52 inh, Cneo AK release, PglD DTNB, RAD54 inh)

Screening data (PubChem BioAssay)
